Experimental data taken from ChEMBL document CHEMBL1122190, “Mammary tumor inhibiting effect of 3,3'-diacetoxy-alpha, beta-dialkylstilbenes and of related stilbene oxides” (1982).
Blank lines part the entries; values can stand above or below the compound they belong to.

What was measured:
[1] = molecular target: T1, Estrogen receptor (Mus musculus) (UniProt O08537+P19785); experiment: Uterotrophic activity in mice at 10 ug dose; type: functional, tissue-based; conditions: Uterus
Procedure, shortened: (§1)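 Dorfman uterine weight test in immature female NMRI mice, ten per group, 20 days old and 10-12 g at start. Compounds were given in olive oil sc once daily for 3 days. Mice were killed 24 h after the last injection, and uteri were removed, dried at 100 °C for 24 h and weighed.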

[2] = molecular target: T1, Estrogen receptor (Mus musculus); experiment: Uterotrophic activity in mice at 1 ug dose; type: functional, tissue-based; conditions: Uterus; procedure, shortened: as §1
[3] = molecular target: T1, Estrogen receptor (Mus musculus); experiment: Uterotrophic activity in mice at 500 ug dose; type: functional, tissue-based; conditions: Uterus
Procedure, shortened: (§2)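 Dorfman uterine weight test in immature female NMRI mice (20 days old at start, 10-12 g; ten per group). Compound given sc daily in olive oil for 3 days. Animals killed 24 h after last injection; uteri removed, dried at 100 °C for 24 h and weighed.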

[4] = molecular target: T1, Estrogen receptor (Mus musculus); experiment: Uterotrophic activity in mice at 50 ug dose; type: functional, tissue-based; conditions: Uterus; procedure, shortened: as §2
[5] = molecular target: T1, Estrogen receptor (Mus musculus); experiment: Uterotrophic activity in mice at 100 ug dose; type: functional, tissue-based; conditions: Uterus; procedure, shortened: as §1
Mus musculus [6] = experiment: Effect on estrogen and progesterone receptors positive hormone-dependent postmenopausal human mammary carcinoma tumor growth in nude mice at 2.6 mg/kg/day; type: functional
Procedure, shortened: (§3)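 Nude mice carried serially transplanted hormone-dependent human mammary carcinoma. Compounds in olive oil were given sc 6 times a week for 4-5 weeks. Two tumor diameters were measured weekly, and size at treatment start was set as 1. Tumor size was averaged after 5 weeks of therapy.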

[7] = tested on: Estrogen receptor (Bos taurus); experiment: In vitro relative binding affinity for Estrogen receptor compared to [3H]estradiol
Mus musculus [8] = experiment: Effect on estrogen and progesterone receptors positive hormone-dependent postmenopausal human mammary carcinoma tumor growth in nude mice at 2.8 mg/kg/day; type: functional; procedure, shortened: as §3
[9] = molecular target: T1, Estrogen receptor (Mus musculus); conditions: Uterus
[10] = molecular target: T1, Estrogen receptor (Mus musculus); experiment: Antiuterotrophic activity in mice at 2.5 ug dose; type: functional; procedure, shortened: as §1
[11] = molecular target: T1, Estrogen receptor (Mus musculus); experiment: Antiuterotrophic activity in mice at 25 ug dose; type: functional; procedure, shortened: as §1
[12] = molecular target: T1, Estrogen receptor (Mus musculus); experiment: Antiuterotrophic activity in mice at 50 ug dose; type: functional; procedure, shortened: as §1
[13] = molecular target: T1, Estrogen receptor (Mus musculus); experiment: Antiuterotrophic activity in mice at 5 ug dose; type: functional; procedure, shortened: as §1
[14] = molecular target: T1, Estrogen receptor (Mus musculus); experiment: Percent inhibition of estrone-stimulated uterine growth in immature mouse at 2.5 ug dose; type: functional; procedure, shortened: as §1
[15] = molecular target: T1, Estrogen receptor (Mus musculus); experiment: Percent inhibition of estrone-stimulated uterine growth in immature mouse at 25 ug dose; type: functional; procedure, shortened: as §1
[16] = molecular target: T1, Estrogen receptor (Mus musculus); experiment: Percent inhibition of estrone-stimulated uterine growth in immature mouse at 5 ug dose; type: functional; procedure, shortened: as §1
Mus musculus [17] = experiment: Effect on estrogen and progesterone receptors positive hormone-dependent postmenopausal human mammary carcinoma tumor growth in nude mice at 1.0 mg/kg/day dose; type: functional; procedure, shortened: as §3
Mus musculus [18] = experiment: Effect on estrogen and progesterone receptors positive hormone-dependent postmenopausal human mammary carcinoma tumor growth in nude mice at 2.0 mg/kg/day; type: functional; procedure, shortened: as §3
Rattus norvegicus [19] = experiment: Effect on DMBA-induced hormone-dependent mammary carcinoma tumor growth in rats at 2.0 mg/kg/day; type: functional
Procedure, shortened: (§4)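 Female Sprague-Dawley rats received a single 20 mg DMBA dose by gastric intubation at 50 days of age. About 4 weeks later, rats bearing at least one tumor >140 mm² were grouped in tens. Compounds in olive oil were given sc 6 times a week for 28 days. Tumor area (length × width) was measured twice weekly.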

Rattus norvegicus [20] = experiment: Effect on DMBA-induced hormone-dependent mammary carcinoma tumor growth in rats at 4.0 mg/kg/day; type: functional; procedure, shortened: as §4
Rattus norvegicus [21] = experiment: Effect on DMBA-induced hormone-dependent mammary carcinoma tumor growth in rats at 1.0 mg/kg/day (initial tumor number); type: functional; procedure, shortened: as §4
Rattus norvegicus [22] = experiment: Effect on DMBA-induced hormone-dependent mammary carcinoma tumor number in rats at 1.0 mg/kg/day; type: functional; procedure, shortened: as §4
Rattus norvegicus [23] = experiment: Effect on DMBA-induced hormone-dependent mammary carcinoma tumor number in rats at 2.0 mg/kg/day; type: functional; procedure, shortened: as §4
Rattus norvegicus [24] = experiment: Effect on DMBA-induced hormone-dependent mammary carcinoma tumor growth in rats at 4.0 mg/kg/day (initial tumor number); type: functional; procedure, shortened: as §4
Rattus norvegicus [25] = experiment: Effect on DMBA-induced hormone-dependent mammary carcinoma tumor number in rats at 4.0 mg/kg/day; type: functional; procedure, shortened: as §4
Rattus norvegicus [26] = experiment: Percent remission of DMBA-induced hormone-dependent mammary carcinoma in rats at 1.0 mg/kg/day; type: functional; procedure, shortened: as §4
Rattus norvegicus [27] = experiment: Percent unchanged DMBA-induced hormone-dependent mammary carcinoma in rats at 1.0 mg/kg/day; type: functional; procedure, shortened: as §4
Rattus norvegicus [28] = experiment: Percent partial remission of DMBA-induced hormone-dependent mammary carcinoma in rats at 1.0 mg/kg/day; type: functional; procedure, shortened: as §4
Rattus norvegicus [29] = experiment: Percent progression of DMBA-induced hormone-dependent mammary carcinoma in rats at 1.0 mg/kg/day; type: functional; procedure, shortened: as §4
Rattus norvegicus [30] = experiment: Percent remission of DMBA-induced hormone-dependent mammary carcinoma in rats at 2.0 mg/kg/day; type: functional; procedure, shortened: as §4
Rattus norvegicus [31] = experiment: Percent unchanged DMBA-induced hormone-dependent mammary carcinoma in rats at 2.0 mg/kg/day; type: functional; procedure, shortened: as §4
Rattus norvegicus [32] = experiment: Percent partial remission of DMBA-induced hormone-dependent mammary carcinoma in rats at 2.0 mg/kg/day; type: functional; procedure, shortened: as §4
Rattus norvegicus [33] = experiment: Percent progression of DMBA-induced hormone-dependent mammary carcinoma in rats at 2.0 mg/kg/day; type: functional; procedure, shortened: as §4
Rattus norvegicus [34] = experiment: Percent remission of DMBA-induced hormone-dependent mammary carcinoma in rats at 4.0 mg/kg/day; type: functional; procedure, shortened: as §4
Rattus norvegicus [35] = experiment: Percent unchanged DMBA-induced hormone-dependent mammary carcinoma in rats at 4.0 mg/kg/day; type: functional; procedure, shortened: as §4
Rattus norvegicus [36] = experiment: Percent partial remission of DMBA-induced hormone-dependent mammary carcinoma in rats at 4.0 mg/kg/day; type: functional; procedure, shortened: as §4
Rattus norvegicus [37] = experiment: Percent progression of DMBA-induced hormone-dependent mammary carcinoma in rats at 4.0 mg/kg/day; type: functional; procedure, shortened: as §4
Rattus norvegicus [38] = experiment: Effect on DMBA-induced hormone-dependent mammary carcinoma tumor growth in rats at 1.0 mg/kg/day; type: functional; procedure, shortened: as §4
[39] = molecular target: T1, Estrogen receptor (Mus musculus); experiment: Percent inhibition of estrone-stimulated uterine growth in immature mouse at 50 ug dose; type: functional; procedure, shortened: as §1
Rattus norvegicus [40] = experiment: Effect on DMBA-induced hormone-dependent mammary carcinoma tumor growth in rats at 2.0 mg/kg/day (number of tumors at test beginning)
[41] = molecular target: T1, Estrogen receptor (Mus musculus); experiment: Antiuterotrophic activity in mice at 100 ug dose; type: functional; procedure, shortened: as §1
[42] = molecular target: T1, Estrogen receptor (Mus musculus); experiment: Percent inhibition of estrone-stimulated uterine growth in immature mouse at 100 ug dose; type: functional; procedure, shortened: as §1

T1 sequence (O08537 whole entry, looked up): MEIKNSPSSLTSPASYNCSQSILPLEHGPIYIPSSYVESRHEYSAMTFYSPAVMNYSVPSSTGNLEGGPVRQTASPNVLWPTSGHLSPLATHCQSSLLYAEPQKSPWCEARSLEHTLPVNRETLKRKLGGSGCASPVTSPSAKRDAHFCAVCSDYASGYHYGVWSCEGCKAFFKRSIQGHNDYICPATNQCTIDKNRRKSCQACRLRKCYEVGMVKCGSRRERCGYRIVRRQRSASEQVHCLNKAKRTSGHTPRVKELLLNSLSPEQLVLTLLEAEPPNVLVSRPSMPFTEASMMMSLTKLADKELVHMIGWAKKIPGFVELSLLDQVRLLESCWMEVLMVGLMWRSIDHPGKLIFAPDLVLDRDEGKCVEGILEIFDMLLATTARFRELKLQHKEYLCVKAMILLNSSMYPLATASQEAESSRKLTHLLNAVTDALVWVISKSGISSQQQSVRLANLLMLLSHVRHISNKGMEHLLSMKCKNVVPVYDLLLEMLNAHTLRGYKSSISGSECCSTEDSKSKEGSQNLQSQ
T1 sequence (P19785 whole entry, looked up): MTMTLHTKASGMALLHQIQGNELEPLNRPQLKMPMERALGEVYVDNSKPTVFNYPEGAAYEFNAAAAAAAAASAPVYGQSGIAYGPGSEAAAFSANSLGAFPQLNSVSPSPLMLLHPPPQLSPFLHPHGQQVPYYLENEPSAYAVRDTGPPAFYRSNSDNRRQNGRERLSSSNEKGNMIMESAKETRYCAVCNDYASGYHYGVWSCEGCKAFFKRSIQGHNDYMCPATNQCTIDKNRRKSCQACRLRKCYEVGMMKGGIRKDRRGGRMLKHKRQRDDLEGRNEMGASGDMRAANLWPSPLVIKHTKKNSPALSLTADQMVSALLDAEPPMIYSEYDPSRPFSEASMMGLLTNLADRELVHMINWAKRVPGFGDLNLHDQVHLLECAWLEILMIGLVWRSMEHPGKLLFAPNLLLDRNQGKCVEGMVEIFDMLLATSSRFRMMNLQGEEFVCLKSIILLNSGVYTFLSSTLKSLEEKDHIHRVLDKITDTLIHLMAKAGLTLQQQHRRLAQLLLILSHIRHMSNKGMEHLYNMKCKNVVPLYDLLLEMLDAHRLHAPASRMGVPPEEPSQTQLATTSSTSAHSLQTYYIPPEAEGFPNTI

Effect [1]: 24.3 | Effect [2]: 15.9 | Effect [3]: 42 | Effect [4]: 27.4 | Effect [5]: 32.7 | RBA [7]: 2.2%
SMILES: CC/C(=C(/CC)c1cccc(OC(C)=O)c1)c1cccc(OC(C)=O)c1
Tumor size (Mus musculus [6]): 2.3

RBA [7]: 1.3%
SMILES: CCC/C(=C(/CCC)c1cccc(OC(C)=O)c1)c1cccc(OC(C)=O)c1
Tumor size (Mus musculus [8]): 2.32

Effect [9]: 40.7
SMILES: C[C@]12CC[C@@H]3c4ccc(O)cc4CC[C@H]3[C@@H]1CCC2=O

Effect [10]: 38.3 | Effect [11]: 29.9 | Effect [12]: 29.1 | Effect [13]: 28.1 | inhibition [14]: 18.7% | inhibition [15]: 42.8% | inhibition [16]: 48% | inhibition [39]: 45.1% | RBA [7]: 3.2%
SMILES: CC/C(=C(/CC)c1cccc(O)c1)c1cccc(O)c1
Tumor size (Mus musculus [17]): 2.78 | Tumor size (Mus musculus [18]): 1.76 | Change (Rattus norvegicus [19]): 2% | Change (Rattus norvegicus [20]): -26% | No. of tumors (Rattus norvegicus [21]): 32 | No. of tumors (Rattus norvegicus [22]): 34 | No. of tumors (Rattus norvegicus [23]): 21 | No. of tumors (Rattus norvegicus [24]): 37 | No. of tumors (Rattus norvegicus [25]): 17 | Tumors (Rattus norvegicus [26]): 15% | Tumors (Rattus norvegicus [27]): 38% | Tumors (Rattus norvegicus [28]): 23% | Tumors (Rattus norvegicus [29]): 24% | Tumors (Rattus norvegicus [30]): 25% | Tumors (Rattus norvegicus [31]): 32% | Tumors (Rattus norvegicus [32]): 26% | Tumors (Rattus norvegicus [33]): 17% | Tumors (Rattus norvegicus [34]): 27% | Tumors (Rattus norvegicus [35]): 32% | Tumors (Rattus norvegicus [36]): 22% | Tumors (Rattus norvegicus [37]): 19% | Tumors (Rattus norvegicus [38]): 40% | Number of tumors at test beginning (Rattus norvegicus [40]): 32

Effect [1]: 30.3 | Effect [2]: 22.2 | Effect [3]: 38.6 | Effect [4]: 33.4 | Effect [41]: 43.7 | Effect [12]: 36.4 | Effect [13]: 33.2 | Effect [5]: 36.2 | inhibition [42]: 0% | inhibition [16]: 33.5% | inhibition [39]: 22.6% | RBA [7]: 4.2%
SMILES: CCC1(c2cccc(OC(C)=O)c2)OC1(CC)c1cccc(OC(C)=O)c1 (stereo not given)
Tumor size (Mus musculus [6]): 2.38
